Source: PubChem
Beta apoptosis – beta cell apoptosis inhibition | INS-1E cytokine-induced death, ATP luminescence, 48 h; percent of positive-control rescue, neutral wells zero | protection from apoptosis, % (concentration not given with the values) | hit rate 0.8% among 300,000;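 active = Every replicate reaches about 75%, or at least half do and their mean reaches it too, limit read from the data; inconclusive = At least half of replicates reach the limit but their mean does not; inactive = Under half of replicates reach the limit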;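 also: 0% = cytokine-treated negative control wells and 100% = positive control rescue; higher means more ATP so stronger rescue from cytokine killing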
SKKanGAS inh – blocks kanamycin growth of S. pyogenes SKKanGAS strain; hit rate 1.3% among 300,000; inhibition, % at 7.5 µM; BacTiter-Glo, 6 h;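 active = mean replicate score, as percent of positive control median, at least 50; inconclusive = mean below 50 but one replicate at or above 50; inactive = mean and every replicate below 50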;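 also: strain carries kanamycin resistance gene driven by streptokinase promoter and grows in 40 µg/ml kanamycin; loss of luminescence reflects streptokinase promoter inhibition or plain growth inhibition; 0% = median of DMSO wells and 100% = positive control at its reference dose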
CSC inhib – blocks cancer stem cells. hit rate 1.1% among 300,000. inhibition, % at 7.5 µM. cancer stem cell-like cells viability, luminescence; in the data active = inhibition above about 75%; inconclusive = no clear call, values can overlap the other calls; tested in HMLE shEcad cells
Lmaj promast – Leishmania major promastigote growth inhibition; inhibition, % at 10 µM; hit rate 9% among 200,000; AID 1063; Leishmania major promastigotes, resazurin fluorescence viability; in the data active = inhibition above about 50%;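 also: promastigotes grown with compound for 44 hours at 28 °C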
T cruzi inh – blocks replication of Trypanosoma cruzi | T. cruzi beta-gal in NIH3T3, luminescence, 90 h | inhibition, % (no concentration beside the values) | hit rate 1.4% among 300,000 | AID 1885;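 active = mean inhibition across valid replicates above about 55%, limit read from the data; inconclusive = mean below that limit but half or more replicates reach it; inactive = mean below it, under half of replicates reach it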;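 also: signal also drops with host cell toxicity which is not excluded here; 0% = plate median of DMSO wells and 100% = zero luminescence signal; higher percent means less beta-gal luminescence so fewer parasites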
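Incubation – ≥90 h infection period, 3 h prior cell attachment · System – NIH/3T3 fibroblasts plus reporter T. cruzi · Doses – compound pinned at 50 nL/well, DMSO · Read-out basis – percent inhibition of parasite-derived β-gal signal · Signal – luminescent β-galactosidase signal after 60 min lysis · Also added – 5000 T. cruzi trypomastigotes/well · Medium – Low-serum DMEM with 2% FBS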
Mdm2-MdmX inh – inhibitors of human Mdm2/MdmX interaction; O15151+Q00987; SaOS-2 split-luciferase Mdm2/MdmX complementation, luminescence; inhibition, % at 8 µM; hit rate 3% among 330,000; AID 485346;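 active = inhibition of at least 50% at 8 µM in the primary screen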
Active calls of the source: *; ? = inconclusive; . = not tested or not shown. Hits are enriched below; roughly 9.4% of the tested compounds scored in any of these assays.

SMILES | Beta apoptosis | SKKanGAS inh | CSC inhib | Lmaj promast | T cruzi inh | Mdm2-MdmX inh
Cc1cc(NC(=O)CCN2C(=O)/C(=C/c3ccccc3F)SC2=S)no1 | -5 | 8 | 2 | -9 | -1 | 22
COc1cc(/C=N/NC(=O)COc2cccc(F)c2)ccc1OS(=O)(=O)c1ccc(C)cc1 | . | 24 | 44 | 99* | 4 | 13
CCOC(=O)C1=C(C)NC(C)=C(C(=O)OCC)C1C(=O)OCC(=O)N1CCc2ccccc21 | -2 | 0 | -7 | 97* | -5 | 7
COc1ccccc1NC(=O)CN(c1ccc(C23CC4CC(CC(C4)C2)C3)cc1)S(C)(=O)=O | 101* | 8 | 26 | 79* | 54 | 48
COc1cccc(N/C(SCc2cccc([N+](=O)[O-])c2)=C(/C#N)C(=O)NCc2cccs2)c1 | 5 | -3 | 8 | 87* | 25 | .
COc1ccc(/C=C/C(=O)NCC(=O)N/N=C(/C)c2ccco2)cc1 | -10 | 1 | 2 | . | -11 | 15
Cc1ccc2nc(-c3ccccn3)c(NC3CCCC3)n2c1 | 102* | 96* | 29 | 100* | 68* | 30
Cc1ccc(NC(=O)/C=C/c2ccc([N+](=O)[O-])s2)c(C)c1 | 106* | 5 | 107* | 34 | 42 | .
Fc1ccc(N/N=C/c2ccc(N3CCOCC3)cc2)c(F)c1 | 1 | -8 | 26 | -15 | 65* | -121
Cc1ccc([N+](=O)[O-])cc1NC(=O)C(C)NS(=O)(=O)c1ccc(F)cc1 (stereo not given) | . | 1 | -7 | -1 | 15 | 11
CCc1ccc2[nH]c3nc(N/N=C/c4cccc(O)c4)nnc3c2c1 | -2 | -4 | 98* | . | 0 | 8
Nc1nc(=S)c2ncn(C3OC(CO)C(O)C3O)c2[nH]1 (stereo not given) | -3 | 2 | 90* | . | -16 | .
Cc1c(=O)n(OCc2cccc(F)c2)c2ccccc2[n+]1[O-] | -3 | -2 | 6 | -5 | 7 | -23
Cc1ccc(C(=O)Nc2cccc([N+](=O)[O-])c2)cc1S(=O)(=O)Nc1ccc(NC(=O)c2ccccc2)cc1 | 3 | 23 | 23 | 62* | 43 | 29
CC(C)(C)N(Cc1ccccc1)C(=O)COC(=O)c1ccc2ccccc2n1 | 6 | . | -10 | . | . | 10
Nc1nc(-c2ccccc2)nc2sc3c(c12)CCCC3 | 3 | -7 | -5 | 60* | 25 | -297
Cc1ccc(/C=C2/NC(=O)N(c3ccccc3)C2=O)o1 | -6 | 5 | 12 | 0 | -14 | -6
COc1ccccc1N(C)S(=O)(=O)c1ccc(Cl)c(C(=O)NC2=NCCS2)c1 | -5 | 5 | -11 | 57* | -3 | 9
C=C(C)CC(Nc1ccc(OC)cc1)c1ccco1 (stereo not given) | -3 | 5 | 6 | 1 | -9 | 0
CC(=O)NCCC(=O)Nc1cc(S(=O)(=O)N2CCCCC2)ccc1N1CCN(C)CC1 | -1 | -5 | -6 | . | 76* | -2
COc1ccc(/C=C2\C(=O)N(c3nc(-c4ccc(Br)cc4)cs3)N=C2c2ccccc2)cc1 | . | . | . | -1 | . | .
COc1cccc(NC(=O)CN(C)C(=O)/C=C/c2cn(-c3ccccc3)nc2-c2ccc(C)cc2)c1 | . | 24 | -3 | . | 44 | 28
c1ccc(C(c2ccccc2)c2noc(CN3CCN(CC4CC4)CC3)n2)cc1 | -7 | 8 | 26 | 55* | 11 | 23
Oc1ccccc1CN1CCN(C(O)(c2ccccc2)c2ccccc2)CC1 | 1 | 1 | 6 | . | -57 | 33
CCOC(=O)C1(CC2CCCCO2)CCN(C(=O)Nc2ccc(C)c(C)c2)CC1 (stereo not given) | -4 | -6 | -9 | 27 | 12 | -4
COC(=O)c1c(CCl)noc1C(=O)NCC1CCCO1 (stereo not given) | 1 | . | -8 | 100* | . | -20
CC1(c2nnc(-c3ccccc3)o2)CC(c2ccc([N+](=O)[O-])cc2)=NO1 (stereo not given) | -13 | -2 | 1 | . | 11 | 49
Cc1ccc(S(=O)(=O)N(C)C)cc1NC(=O)C(C)Sc1ccccc1 (stereo not given) | -7 | -7 | -1 | -8 | 4 | 4
COc1ccc2c(C)cc(SCC(=O)NC3CCCCC3)nc2c1 | 1 | . | . | . | . | 22
